# Results reported in ChEMBL document CHEMBL1127464, “Inhibitors of HIV-1 proteinase containing 2-heterosubstituted 4-amino-3-hydroxy-5-phenylpentanoic acid: synthesis, enzyme inhibition, and antiviral activity” (J Med Chem, 1994).
# pIC50, pKi: −log10 of the molar value.
# Columns and labels:
# [1] = target: Human immunodeficiency virus type 1 protease (Human immunodeficiency virus 1, UniProt Q72874); test: Inhibitory constant against HIV-1 protease
# Procedure, shortened: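 HIV-1 proteinase expressed in E. coli JM 105 and purified to homogeneity. Initial rates were taken from the absorbance decrease at 298 nm. IC50 came from a fit of the initial velocities. Ki was derived from IC50 accounting for enzyme, substrate and Km. Mean of two determinations.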
# [2] = tested on: Human immunodeficiency virus 1; test: Antiviral activity by observing cytopathic effect induced by HIV-1 strain IIIB in de novo infected MT-4 cells; assay type: functional, organism-based; details: Human immunodeficiency virus 1, MT4
smiles,measurement,setting,value
CC(C)[C@H](NC(=O)OCc1ccccn1)C(=O)N[C@@H](Cc1ccccc1)[C@@H](O)[C@@H](NCc1ccccc1)C(=O)N[C@H](C(=O)NCc1ccccc1)C(C)C,pKi,[1],8.07
same,pIC50,[2],6.46
CC(C)[C@H](NC(=O)OC(C)(C)C)C(=O)N[C@@H](Cc1ccccc1)[C@@H](O)[C@@H](NCc1ccccc1)C(=O)N[C@H](C(=O)NCc1ccccc1)C(C)C,pKi,[1],6.67
same,pIC50,[2],< 5.52
CC[C@H](C)[C@H](NC(=O)[C@H](NCc1ccccc1)[C@H](O)[C@H](Cc1ccccc1)NC(=O)[C@@H](NC(=O)OCc1ccccc1)C(C)C)C(=O)NCc1ccccc1,pKi,[1],< 5.52
same,pIC50,[2],< 5.52
CC(C)[C@H](NC(=O)[C@H](NCc1ccccc1)[C@H](O)[C@H](Cc1ccccc1)NC(=O)[C@H](CCC(N)=O)NC(=O)OCc1ccccc1)C(=O)NCc1ccccc1,pKi,[1],7.35
same,pIC50,[2],5.70
CC(C)[C@H](NC(=O)OCc1ccccc1)C(=O)N[C@@H](Cc1ccccc1)[C@@H](O)[C@@H](NCc1ccccc1)C(=O)N[C@H](C(=O)OCc1nc2ccccc2[nH]1)C(C)C,pKi,[1],7.54
same,pIC50,[2],< 5.52
CC(C)[C@H](NC(=O)OCc1ccccc1)C(=O)N[C@@H](Cc1ccccc1)[C@@H](O)[C@@H](Nc1ccc(-c2ccccc2)cc1)C(=O)N[C@H](C(=O)NCc1ccccc1)C(C)C,pKi,[1],7.23
same,pIC50,[2],< 5.52
CC(C)[C@H](NC(=O)OCc1ccccc1)C(=O)N[C@@H](Cc1ccccc1)[C@@H](O)[C@@H](NCc1ccc(Cl)cc1)C(=O)N[C@H](C(=O)NCc1nc2ccccc2[nH]1)C(C)C,pKi,[1],8.21
same,pIC50,[2],6.92
CC(C)[C@H](NC(=O)OCc1ccccc1)C(=O)N[C@@H](Cc1ccccc1)[C@@H](O)[C@@H](NCCc1c[nH]c2ccccc12)C(=O)N[C@H](C(=O)NCc1ccccc1)C(C)C,pKi,[1],7.21
same,pIC50,[2],< 5.52
CC(C)[C@H](NC(=O)[C@H](NCc1ccccc1)[C@H](O)[C@H](Cc1ccccc1)NC(=O)[C@@H](NC(=O)OCc1ccccc1)c1ccccc1)C(=O)NCc1ccccc1,pKi,[1],7.29
same,pIC50,[2],< 5.52
CC(C)[C@H](NC(=O)OCc1ccccc1)C(=O)N[C@@H](Cc1ccccc1)[C@@H](O)[C@@H](NCc1cccc2ccccc12)C(=O)N[C@H](C(=O)NCc1ccccc1)C(C)C,pKi,[1],7.59
same,pIC50,[2],< 5.52
CC(C)C[C@H](NC(=O)OCc1ccccc1)C(=O)N[C@@H](Cc1ccccc1)[C@@H](O)[C@@H](NCc1ccccc1)C(=O)N[C@H](C(=O)NCc1ccccc1)C(C)C,pKi,[1],7.19
same,pIC50,[2],< 5.52
CC(C)[C@H](NC(=O)CCCCCN)C(=O)N[C@@H](Cc1ccccc1)[C@@H](O)[C@@H](NCc1ccccc1)C(=O)N[C@H](C(=O)NCc1ccccc1)C(C)C,pKi,[1],7.48
same,pIC50,[2],< 5.52
CCOC(=O)[C@@H](NC(=O)[C@H](NCc1ccccc1)[C@H](O)[C@H](Cc1ccccc1)NC(=O)[C@@H](NC(=O)OCc1ccccc1)C(C)C)C(C)C,pKi,[1],5.92
same,pIC50,[2],< 5.52
CC(C)[C@H](NC(=O)OCc1ccccc1)C(=O)N[C@@H](Cc1ccccc1)[C@@H](O)[C@@H](NCc1ccccc1)C(=O)N[C@@H](CC(N)=O)C(=O)NCc1ccccc1,pKi,[1],7.38
same,pIC50,[2],< 5.52
CC(C)[C@H](NC(=O)OCc1ccccc1)C(=O)N[C@@H](Cc1ccccc1)[C@@H](O)[C@@H](NCc1ccc(Cl)cc1)C(=O)N[C@H](C(=O)NCc1ccccc1)C(C)C,pKi,[1],7.77
same,pIC50,[2],6.40
CC(C)[C@H](NC(=O)CCc1nc2ccccc2[nH]1)C(=O)N[C@@H](Cc1ccccc1)[C@@H](O)[C@@H](NCc1ccccc1)C(=O)N[C@H](C(=O)NCc1ccccc1)C(C)C,pKi,[1],8.00
same,pIC50,[2],6.74
CC(C)[C@H](NC(=O)OCc1ccccc1)C(=O)N[C@@H](Cc1ccccc1)[C@@H](O)[C@@H](NCc1ccccc1)C(=O)N[C@@H](C(=O)NCc1ccccc1)C(C)(C)C.CC(C)[C@H](NC(=O)OCc1ccccc1)C(=O)N[C@@H](Cc1ccccc1)[C@@H](O)[C@@H](NCc1ccccc1)C(=O)N[C@H](C(=O)NCc1ccccc1)C(C)(C)C (stereo in doubt; 32(5:1)),pKi,[1],7.70
CC(C)[C@H](NC(=O)[C@H](NCc1ccccc1)[C@H](O)[C@H](Cc1ccccc1)NC(=O)[C@H](Cc1c[nH]c2ccccc12)NC(=O)OCc1ccccc1)C(=O)NCc1ccccc1,pKi,[1],6.70
same,pIC50,[2],< 5.52
CC(C)[C@H](NC(=O)OCc1ccccc1)C(=O)N[C@@H](Cc1ccccc1)[C@@H](O)[C@@H](NCc1ccccc1)C(=O)N[C@H](C(=O)NC(C)(C)C)C(C)C,pKi,[1],7.14
same,pIC50,[2],< 5.52
